MEKK2mut PB1 HTS: MEK5 binding signal on mutant MEKK2 PB1, primary screen, biochemical, multiplex bead flow cytometry, Alexa488-MEK5. AID 1530, 2009. Alexa488-MEK5 binding to MEKK2 mutant. 0.35% of 290,000 active. percent response, % at 10 µM; in the data active means percent response above about 24%, passing the limit was not always enough
Arr AP2 block: inhibitors of beta-arrestin/AP2 binding, primary screen, biochemical, GPCR trafficking, flow cytometry | FITC-arrestin peptide / GST-AP2 beads; AP2 beta2 appendage carries R879A mutation | inhibition, % at 10 µM | 0.31% of 340,000 active;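 active means inhibition above a set limit, near 3 SD of compounds lacking own fluorescence, cut at about 54% in these data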;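 further: plate controls were DMSO wells for no effect and 5 µM unlabelled arrestin peptide for full effect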
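Assay system: GST-AP2 R879A bound to glutathione beads, E. coli-expressed; Medium: PBS with 0.05% Tween 20 and 0.1% BSA; Also added: fluorescein-tagged arrestin peptide at 50 nM final; Timing: 12 min plus 1 h, RT; Measured by: flow cytometry, FL1 (488/535 nm); Evaluation: percent drop in bead-associated FITC signal.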
MEKK2wt PB1 HTS: modulators of MEK5 binding to wildtype MEKK2, primary screen, biochemical, multiplex bead flow cytometry, Alexa488-MEK5. Mitogen-activated protein kinase kinase kinase 2 (Homo sapiens), Q9Y2U5. Alexa488-MEK5 binding to MEKK2 WT; actives lie on both sides. binding response (% of control), % at 10 µM. 1.1% of 290,000 active. AID 1531, 2009; in the data active means binding response below about 67% or above about 130%
MEKK3 PB1 HTS: modulators of MEKK3-MEK5 PB1 binding, primary screen, biochemical, wildtype MEKK3, multiplex bead flow cytometry, Alexa488-MEK5 | binding response (% of control), % at 10 µM | bead-based flow cytometry, Alexa488-MEK5 binding to MEKK3; actives lie on both sides; 0 = blocked by unlabeled MEK5, 100 = vehicle | 1.4% of 290,000 active | Mitogen-activated protein kinase kinase kinase 3 (Homo sapiens), Q99759;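 active means binding response more than 3 SD above or below the average of its plate-row segment, actives on both sides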;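 further: Alexa488 bead fluorescence after subtracting the streptavidin-only scavenger bead signal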
Target sequence (Q99759 whole entry, looked up): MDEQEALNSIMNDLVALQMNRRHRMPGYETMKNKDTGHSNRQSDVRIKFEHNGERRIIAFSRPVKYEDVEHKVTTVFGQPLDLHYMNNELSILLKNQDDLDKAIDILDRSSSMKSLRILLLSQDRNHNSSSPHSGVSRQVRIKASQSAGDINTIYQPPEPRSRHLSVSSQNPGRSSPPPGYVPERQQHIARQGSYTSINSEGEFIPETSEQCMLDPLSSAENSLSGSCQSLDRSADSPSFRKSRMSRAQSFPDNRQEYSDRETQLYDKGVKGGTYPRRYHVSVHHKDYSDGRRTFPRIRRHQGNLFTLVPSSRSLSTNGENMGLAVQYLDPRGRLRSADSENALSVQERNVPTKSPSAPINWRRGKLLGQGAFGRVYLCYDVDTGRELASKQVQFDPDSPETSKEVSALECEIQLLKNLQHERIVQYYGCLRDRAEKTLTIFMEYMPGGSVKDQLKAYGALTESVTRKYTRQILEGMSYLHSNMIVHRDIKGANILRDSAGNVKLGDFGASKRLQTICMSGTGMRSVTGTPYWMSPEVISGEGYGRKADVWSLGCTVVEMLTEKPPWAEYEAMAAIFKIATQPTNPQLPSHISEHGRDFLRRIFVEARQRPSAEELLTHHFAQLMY
MEKK2wt confirm: modulators of MEK5 binding to wildtype MEKK2, confirmation, biochemical, single concentration, multiplex bead flow cytometry; 2.4% of 5,900 active; Alexa488-MEK5 binding to MEKK2 WT; actives lie on both sides; binding response (% of control), % at 10 µM; shares compounds with MEKK3 PB1 HTS; AID 1892, 2009; in the data active means binding response below about 16% or above about 210%; inactive means in between
MEKK2mut-MEK5: mutant MEKK2 PB1-MEK5 binding signal retest – biochemical, single concentration, multiplex bead flow cytometry, confirmation; shares compounds with MEKK3 PB1 HTS; 2% of 5,900 active; percent response, % at 10 µM; AID 1893, 2009; Alexa488-MEK5 binding to MEKK2 mutant; in the data active means percent response mostly above about 71%, no sharp cut-off; inactive means mostly below about 38%;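 further: higher means compound restores mutant binding toward wildtype level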
MEKK3-MEK5 inh: MEKK3 wild-type PB1 binding to MEK5, inhibitors, confirmation, biochemical, bead multiplex flow cytometry, single concentration, wildtype; shares compounds with MEKK3 PB1 HTS; 1.8% of 5,900 active; binding response (% of control), % at 10 µM; Alexa488-MEK5 binding to MEKK3; active compounds read low; AID 1894, 2009;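 active means binding response below 72% of control, or above a set upper limit, though filed actives all read lower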;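 further: 100% = DMSO only wells and 0% = binding blocked by excess unlabeled MEK5; lower values mean stronger disruption of MEK5 binding to MEKK3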
Active calls of the source: *; . = no result shown; ! = a repeat was not active; [ ] = remark or other dose. This is a sample that favours compounds with a hit; in the whole collection about 2.3% have one here.

SMILES	MEKK2mut PB1 HTS	Arr AP2 block	MEKK2wt PB1 HTS	MEKK3 PB1 HTS	MEKK2wt confirm	MEKK2mut-MEK5	MEKK3-MEK5 inh
Cc1ccccc1NC(=O)NCCN1CC1	23.0	-18.9	144.0*	95.0	159.0	22.0	100.0
CN1/C(=C\C=Nc2ccccc2)C(C)(C)c2ccccc21	1.0	-4.0	0.0*[inhibitor]	80.0	104.0	4.0	100.0
ClC1=C(Cl)C2(Cl)C3C(Cl)C=CC3C1(Cl)C2(Cl)Cl (centres undefined)	.	6.1	.	.	.	.	.
CCOC(=O)C1(c2ccccc2)CCN(CCC(=O)Nc2ccc(C(=O)OC)cc2)CC1	.	-9.9	.	.	.	.	.
Cc1ccc(Cl)cc1N1CCN(CCN)CC1	40.0*	9.7	139.0*	108.0	128.0	12.0	100.0
O=C(NCCCN1CC1)Nc1cccc2ccccc12	.	4.6	.	.	.	.	.
CCCNC(=O)N1[C@H]2CC[C@@H]1C(C(=O)OC)=C(c1cccc(OC)c1OC)C2	5.0	-9.2	107.0	107.0	.	.	.
CNCCc1ccccc1	4.0	.	93.0	100.0	.	.	.
O=C1N(c2cccc(Cl)c2)C(c2cccnc2)N2CCCN12 (centres undefined)	-11.0	10.4	77.0	74.0*[inhibitor]	101.0	-1.0	103.0
Cc1cc(C=C2C(=O)N(C)C(=S)N(C)C2=O)c(C)n1C1CCCCC1	-21.0	37.0	72.0*[inhibitor]	95.0	82.0	-9.0	99.0
CSc1ccc(C(=O)C2CCCN(Cc3cc4ccccc4[nH]3)C2)cc1 (centres undefined)	48.0	20.6	217.0*	104.0	181.0	37.0	111.0
CCCCCSc1cc(OC)c(CCN)cc1OC	14.0	-7.4	127.0	107.0	.	.	.
c1ccc(OCC2CO2)cc1 (centres undefined)	.	7.8	.	.	.	.	.
CCCCn1c(C)c(C(=O)O)c2cc(OC)ccc21	-7.0	10.8	85.0	81.0*[inhibitor]	107.0	8.0	103.0
Cc1csc(=N)n1Cc1ccccc1	0.0	41.9	97.0	105.0	.	.	.
CNCCC(Oc1ccc(C(F)(F)F)cc1)c1ccccc1 (centres undefined)	12.0	-6.9	139.0*	114.0	115.0	5.0	102.0
O=c1[nH]c(=S)n(CCC2=CCCCC2)c(O)c1C=NCc1cccnc1	3.0	-1.6	99.0	102.0	.	.	.
O=c1[nH]c(O)c(/C=C2/C=CC(c3cc(Cl)ccc3Cl)=N2)c(=O)[nH]1	1.0	34.8	63.0*[inhibitor]	109.0	66.0	-14.0	95.0
Cc1cc(OC(=O)c2cccs2)c2c3c(c(=O)oc2c1)CCCC3	0.0	-8.0	108.0	151.0*	100.0	-3.0	101.0
O=C(O)c1sc2cc(Cl)ccc2c1Cl	17.0	.	103.0	109.0	.	.	.
Cc1ccc(C(=O)N[C@@H](C)CN2C3=NC[C@@H](Cc4ccccc4)N3C[C@H]2Cc2ccc(O)cc2)cc1Br	103.0*	.	248.0*	108.0	159.0	61.0	107.0
N#CC1=C(N)Oc2c(c(=O)oc3ccccc23)C1c1cccnc1 (centres undefined)	1.0	-1.4	108.0	106.0	.	.	.
O=C(N/N=C/c1c(O)n(CCC2=CCCCC2)c(=S)[nH]c1=O)c1ccccc1	0.0	25.7	108.0	154.0*	99.0	-2.0	104.0
O=C1C2CCCN2C(c2cccnc2)N1c1nccs1 (centres undefined)	.	-3.2	.	.	.	.	.
COc1ccc(N2CCN(CCCN)CC2)cc1	23.0	18.3	152.0*	104.0	162.0	34.0	108.0
SMILES	MEKK2mut PB1 HTS	Arr AP2 block	MEKK2wt PB1 HTS	MEKK3 PB1 HTS	MEKK2wt confirm	MEKK2mut-MEK5	MEKK3-MEK5 inh
COc1ccc(N2C(=O)/C(=C/c3cc(C)n(-c4ccc(C)cn4)c3C)C(=O)NC2=S)c(OC)c1	-20.0	-0.2	33.0*[inhibitor]	51.0	85.0	-5.0	98.0
C=C1C(=O)OC2CC(C)C3C=CC(=O)C3(C)C(O)C12 (centres undefined)	.	28.1	.	.	.	.	.
CCOc1cc(C2C(C#N)=C(N)Oc3c2c(=O)oc2ccccc32)ccc1OC(=O)c1cccs1 (centres undefined)	0.0	7.8	100.0	129.0*	94.0	-1.0	102.0
COc1ccc(OC)c(N2C(=O)/C(=C/c3ccco3)C(=O)NC2=S)c1	-25.0	.	66.0*[inhibitor]	85.0	98.0	2.0	100.0
Cc1cc(N2CCCCC2)ccc1C=C1C(=O)N(C)C(=S)N(C)C1=O	-2.0	20.8	29.0*[inhibitor]	90.0	87.0	-5.0	88.0
C=CCN1C(=O)NC(=O)/C(=C/c2ccc(OC)c(CSc3ccccn3)c2)C1=O	-20.0	3.4	80.0	80.0*[inhibitor]	99.0	-2.0	99.0
c1ccc(-c2[nH]c[n+](CC3CO3)c2-c2ccccc2)cc1 (centres undefined)	40.0	.	152.0*	104.0	110.0	0.0	100.0
CC(O)(CS(=O)(=O)c1ccccc1)C(=O)Nc1cccc(C(F)(F)F)c1 (centres undefined)	7.0	-2.3	105.0	99.0	.	.	.
COc1ccc(-c2csc(NC(=O)COC(=O)Cc3ccccc3)n2)cc1OC	3.0	.	102.0	103.0	.	.	.
COc1ccc2c(c1)c(C(=O)O)c(C)n2CC(C)C	-1.0	0.3	98.0	99.0	.	.	.
CCOC(=O)C1(c2ccccc2)CCN(CCC(C#N)(c2ccccc2)c2ccccc2)CC1	6.0	6.5	136.0*	101.0	132.0	27.0	103.0
COc1ccc(C(CC(=O)N2CCC3(CC2)OCCO3)NS(=O)(=O)c2ccc(OC)cc2)cc1 (centres undefined)	8.0	3.7	104.0	102.0	.	.	.
CN1C[C@H](CNC(=O)OCc2ccccc2)C[C@@H]2c3cccc4c3c(cn4C)C[C@H]21	14.0	12.3	158.0*	116.0	140.0	10.0	99.0
CNP(=O)(Oc1ccccc1)OC12CC3CC(CC(C3)C1)C2 (centres undefined)	-1.0	-10.7	100.0	99.0	.	.	.
Cc1cccc(OP(N)(=O)Oc2cccc(C)c2)c1	29.0	3.5	120.0	132.0*	92.0	-12.0	97.0
Nc1ccccc1N=Cc1c(O)n(CCC2=CCCCC2)c(=O)[nH]c1=O	-2.0	16.6	96.0	104.0	.	.	.
NCCCN1CCN(c2ccccc2)CC1	28.0	25.5	152.0*	98.0	133.0	25.0	101.0
COc1ccc(N2C(=O)CC(=O)NC2=O)cc1	1.0	5.4	106.0	104.0	.	.	.

Compound activity as filed in PubChem BioAssay.
